A selection: hits, their analogues and other compounds. The true share with any hit is near 4.3%.
FLuc stim CS: FLuc activators, initial screening, artefact control for FLuc-dependent activation tests, biochemical, ATPlite luminescence; Luciferin 4-monooxygenase (Photinus pyralis), P08659; ATPlite luciferase biochemical, 10 min; 0 = ATP-free wells, 1 = DMSO control; activation factor at 10 µM; 200,000 tested, under 10 active; AID 1027, 2008;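 active means luciferase activation factor, scaled between plate controls, of at least 2 with compound at 10 µM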
Target sequence (P08659 whole entry, looked up): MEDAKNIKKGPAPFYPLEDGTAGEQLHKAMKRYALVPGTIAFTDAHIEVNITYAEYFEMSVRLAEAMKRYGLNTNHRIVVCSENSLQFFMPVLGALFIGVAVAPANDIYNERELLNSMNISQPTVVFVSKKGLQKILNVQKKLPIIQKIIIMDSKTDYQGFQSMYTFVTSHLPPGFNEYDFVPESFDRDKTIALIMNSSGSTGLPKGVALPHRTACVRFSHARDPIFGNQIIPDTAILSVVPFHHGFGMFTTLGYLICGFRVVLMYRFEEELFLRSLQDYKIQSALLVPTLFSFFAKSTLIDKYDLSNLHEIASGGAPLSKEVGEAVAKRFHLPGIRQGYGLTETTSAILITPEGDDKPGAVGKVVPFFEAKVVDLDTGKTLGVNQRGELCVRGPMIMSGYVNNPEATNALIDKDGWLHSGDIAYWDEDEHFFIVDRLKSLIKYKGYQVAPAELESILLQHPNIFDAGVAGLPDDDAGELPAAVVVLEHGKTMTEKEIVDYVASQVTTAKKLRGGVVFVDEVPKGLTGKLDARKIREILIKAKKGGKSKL
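Assay system: Luciferase/luciferin reagent mix; Medium: PBS as buffer for the ATP substrate; Dosing: test compounds dosed from 2 mM stocks in 100% DMSO; Times: 10 min, room temperature; Signal: luminescence from luciferase reaction; Read-out: luciferase activation; Controls: No-ATP low control, compound-free enzyme-plus-ATP high control.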
APP 5'UTR act: activators of APP 5'UTR luciferase reporter, primary screen, SH-SY5Y cells. activation, % at 2 µM. SH-SY5Y APP 5'UTR luciferase reporter, luminescence; zero percent = DMSO vehicle wells. 1% of 190,000 active;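 active means activation above a set limit, based on mean plus 3 SD of controls, cut at about 140% in these data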
NF-kB neuron act: activators of NF-kB expression in neurons, primary screen, cell-based, HTS; human neuronal cells, NF-kB reporter expression; active compounds read high; fold change at 12.5 µM; 1.6% of 190,000 active; AID 1239, 2008; in the data active means fold change above about 3.3
STAT1 activator: STAT1 signaling activators, primary screen, cell-based, HTS, luciferase reporter; NIH 3T3 STAT1-luciferase reporter, IFN-gamma, luminescence; 100% = IFN-gamma alone, no compound; 2.6% of 200,000 active; activation (% of control), % at 5.5 µM;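 active means activation above the screen-wide mean activation plus 3 SD, cut at about 130% in these data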;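 further: raw ratio to IFN-gamma control signal so 100% means no change and 0% no light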
FLuc inhib CS: firefly luciferase enzyme inhibitors, primary screen, artefact control for luciferase-based inhibitor screens, biochemical, luminescence, ATPLite | Luciferin 4-monooxygenase (Photinus pyralis), P08659 | 1.5% of 200,000 active | 10 min | inhibition, % at 10 µM;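 active means inhibition above about 50% when tested at 10 µM, limit read from the data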
* marks the source's active call; other numbers are inactive results.

Cc1ccc(-c2nnc(-c3cccs3)o2)cc1 was read as FLuc stim CS 0.5, APP 5'UTR act 140*, NF-kB neuron act 5.5*, STAT1 activator 127 and FLuc inhib CS 48.
For Cc1cc(C(=O)CSc2nc3ccccc3o2)c(C)n1C1CC1 the results were FLuc stim CS 1, APP 5'UTR act 99, NF-kB neuron act 2.2, STAT1 activator 136* and FLuc inhib CS -1.
For NC(=O)c1nc(-c2cccs2)nc2c1[nH]c(=O)n2-c1ccc(F)cc1 the results were FLuc stim CS 1, APP 5'UTR act -2, NF-kB neuron act 0.94, STAT1 activator 108 and FLuc inhib CS -2.
For Cc1cc(C)nc(SCCC(=O)Nc2ccccc2Cl)n1 the results were FLuc stim CS 1, APP 5'UTR act 11, NF-kB neuron act 1.1, STAT1 activator 105 and FLuc inhib CS 0.
CCOC(=O)Cc1csc(NC(=O)/C=C/c2ccc(OC)cc2)n1 was read as FLuc stim CS 0.2, APP 5'UTR act 48, NF-kB neuron act 0.93, STAT1 activator 90 and FLuc inhib CS 76*.
`CCCCCCCOc1ccc(OC(=O)c2cccnc2)cc1` gave FLuc stim CS 1, APP 5'UTR act 3, NF-kB neuron act 11*, STAT1 activator 103 and FLuc inhib CS -4.
CC(=O)c1nc(-c2ccccc2)sc1C was read as FLuc stim CS 1, APP 5'UTR act -5, NF-kB neuron act 1.2, STAT1 activator 112 and FLuc inhib CS 1.
Cc1ccc(NC(=O)c2ccco2)cc1C was read as FLuc stim CS 0.5, APP 5'UTR act 105, NF-kB neuron act 2.4, STAT1 activator 132* and FLuc inhib CS 50.
For C/C(=N\NC(=O)c1cc(Br)ccc1O)c1cccs1 the results were FLuc stim CS 0.4, APP 5'UTR act 59, NF-kB neuron act 2.9, STAT1 activator 100 and FLuc inhib CS 65*.
For Cc1cc(C)nc(Nc2n[nH]c(-c3cccc4ccccc34)n2)n1 the results were FLuc stim CS 1, APP 5'UTR act -6, NF-kB neuron act 0.96, STAT1 activator 97 and FLuc inhib CS -3.
CN(C)S(=O)(=O)c1ccc(NC(=O)/C=C/c2ccccc2Cl)cc1 was read as FLuc stim CS 1, APP 5'UTR act -11, NF-kB neuron act 0.96, STAT1 activator 117 and FLuc inhib CS -1.
CCc1ccccc1NC1=NCC(=O)N1Cc1ccc2c(c1)OCO2 was read as FLuc stim CS 1, APP 5'UTR act -6, NF-kB neuron act 1.2, STAT1 activator 92 and FLuc inhib CS -3.
For COc1cccc(-c2nnc(-c3ccco3)o2)c1 the results were FLuc stim CS 0.5, APP 5'UTR act 109, NF-kB neuron act 3, STAT1 activator 144* and FLuc inhib CS 54*.
Cc1ccc(-c2cc(C(=O)N3CCN(c4ncccn4)CC3)c3ccccc3n2)cc1 was read as FLuc stim CS 0.4, APP 5'UTR act 1, NF-kB neuron act 0.72, STAT1 activator 117 and FLuc inhib CS 62*.
Cc1cc(C)nc(SCc2ccc(C(=O)N/N=C/c3ccco3)cc2)n1 was read as FLuc stim CS 1, APP 5'UTR act -9, NF-kB neuron act 0.86, STAT1 activator 96 and FLuc inhib CS -3.
`c1ccc(-c2nc3cc4ccccc4cc3[nH]2)nc1` gave FLuc stim CS 0, APP 5'UTR act 157*, NF-kB neuron act 2.8, STAT1 activator 60 and FLuc inhib CS 95*.
Cc1ccccc1OCc1nc(-c2ccccc2)no1 was read as FLuc stim CS 0.9, APP 5'UTR act 79, NF-kB neuron act 2.9, STAT1 activator 137* and FLuc inhib CS 6.
COC(=O)c1sc(N2CCN(c3ccc(Cl)cc3)CC2)nc1N was read as FLuc stim CS 1, APP 5'UTR act 34, NF-kB neuron act 0.98, STAT1 activator 92 and FLuc inhib CS -2.
For COC(=O)CSc1ccc(S(=O)(=O)N2CCCCCC2)cc1[N+](=O)[O-] the results were FLuc stim CS 1, APP 5'UTR act 4, NF-kB neuron act 1.1, STAT1 activator 99 and FLuc inhib CS 0.
For CCOC(=O)c1sc(-c2ccccc2)cc1N the results were FLuc stim CS 0.9, APP 5'UTR act 86, NF-kB neuron act 2.5, STAT1 activator 132* and FLuc inhib CS 8.
Cc1nc(N)sc1C(=O)N/N=C/c1ccco1 was read as FLuc stim CS 1, APP 5'UTR act 6, NF-kB neuron act 1.1, STAT1 activator 105 and FLuc inhib CS 4.
For CC1=NN(c2ccc([N+](=O)[O-])cc2)C(=O)/C1=C\N(C)C the results were FLuc stim CS 0.5, APP 5'UTR act -8, NF-kB neuron act 1.2, STAT1 activator 103 and FLuc inhib CS 52*.
For Nc1nc(Nc2ccc(Cl)cc2Cl)nc(C(F)(F)F)n1 the results were FLuc stim CS 0.9, APP 5'UTR act 0, NF-kB neuron act 1.9, STAT1 activator 140* and FLuc inhib CS 8.
For O=C(CSc1ccc(-c2cccs2)nn1)c1cccs1 the results were FLuc stim CS 1, APP 5'UTR act 36, NF-kB neuron act 2.1, STAT1 activator 126 and FLuc inhib CS 2.
Screening O=C(NCc1ccc2c(c1)OCO2)C1CCC(=O)N1C1CCCC1 (stereo not drawn) returned FLuc stim CS 1.1, APP 5'UTR act 10, NF-kB neuron act 1.1, STAT1 activator 101 and FLuc inhib CS -5.
`COc1cc(/C=N/N=C(N)N)ccc1OCc1ccc(Cl)cc1` gave FLuc stim CS 0.8, APP 5'UTR act 180*, NF-kB neuron act 1.2, STAT1 activator 98 and FLuc inhib CS 17.
O=C(O/N=C/c1ccc2c(c1)OCO2)c1ccccc1Cl was read as FLuc stim CS 0.3, APP 5'UTR act 7, NF-kB neuron act 3.7*, STAT1 activator 103 and FLuc inhib CS 70*.
`CC(C)CNC(=O)NC1(C(F)(F)F)Oc2ccccc2O1` gave FLuc stim CS 1, APP 5'UTR act 3, NF-kB neuron act 3.2, STAT1 activator 116 and FLuc inhib CS -5.
For C(=N\NC1=Nc2cccc3cccc1c23)/c1ccccc1 the results were FLuc stim CS 0.3, APP 5'UTR act -31, NF-kB neuron act 1.6, STAT1 activator 180* and FLuc inhib CS 67*.
Cc1ccc(/C=C2\C(=O)ON=C2c2ccccc2)o1 was read as FLuc stim CS 0.4, APP 5'UTR act 11, NF-kB neuron act 1.6, STAT1 activator 107 and FLuc inhib CS 60*.
Screening COc1ccccc1N1CCN(C(=O)/C=C/c2ccco2)CC1 returned FLuc stim CS 0.9, APP 5'UTR act 5, NF-kB neuron act 1.2, STAT1 activator 108 and FLuc inhib CS 12.
Screening CC12COC3(C(=O)Nc4ccc5ccccc5c4)CC1CCC32C (stereo not drawn) returned FLuc stim CS 1, APP 5'UTR act 49, NF-kB neuron act 1, STAT1 activator 144* and FLuc inhib CS 3.

Bioassay records as filed in PubChem BioAssay.
